Measurements taken from ChEMBL document CHEMBL1135733, “6-Sulfonylchromenes as highly potent K(ATP)-channel openers” (J Med Chem, 2002).

How the values were obtained:
Rattus norvegicus [1] = species on record: Rattus norvegicus; experiment: Maximum level of relaxation of aortic rings measured as percentage of basal tension.; format: functional; details: Aorta
Method in brief: (§1)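 Isolated rat aortic rings at 5 mN resting force in supplemented Krebs solution, 32.5 °C, equilibrated 2 h with two test contractures; cumulative concentration-effect curves, effects as % of basal force (100% relaxation) vs maximum force (0%). pEC50 by linear extrapolation at half-maximal effect; Emax as % of basal tension; mean ± SEM, n = 4–6; paired time controls.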

[2] = molecular target: ATP-binding cassette sub-family C member 9 (Rattus norvegicus) (UniProt Q63563); experiment: Binding affinity towards Sulfonylurea receptor 2B (SUR2B) in cultured rat aortic smooth muscle cells (SMC)
Rattus norvegicus [3] = species on record: Rattus norvegicus; experiment: Difference between the pEC50 values in rat aorta and trachea as an indicator of selectivity; format: functional
Rattus norvegicus [4] = species on record: Rattus norvegicus; experiment: Dilator activity expressed as potency for relaxation of Tracheal strips percontracted with 0.6 uM carbachol; format: functional
Method in brief: (§2)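 Rat tracheal strips at 10 mN resting force in supplemented Krebs solution, 32.5 °C, equilibrated 2 h with two test contractures; concentration-effect curves, effects as % of basal force (100% relaxation) vs maximum force (0%). pEC50 by linear extrapolation at half-maximal effect; Emax as % of basal tension; mean ± SEM, n = 4–6; paired time controls.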

[5] = molecular target: ATP-binding cassette sub-family C member 9 (Rattus norvegicus) (UniProt Q63563); experiment: Binding affinity to the sulfonylurea receptor 2A (SUR2A) in purified membranes of rat-heart myocytes; format: cell membranes
Rattus norvegicus [6] = species on record: Rattus norvegicus; experiment: Maximum level of relaxation of tracheal strips measured as percentage of basal tension; format: functional; details: Trachea; method in brief: as §2
Rattus norvegicus [7] = species on record: Rattus norvegicus; experiment: Dilator activity expressed as potency for relaxation of Aortic rings precontracted with 25 mM K; format: functional; method in brief: as §1

Sequence of ATP-binding cassette sub-family C member 9 (Rattus norvegicus) (Q63563 whole entry): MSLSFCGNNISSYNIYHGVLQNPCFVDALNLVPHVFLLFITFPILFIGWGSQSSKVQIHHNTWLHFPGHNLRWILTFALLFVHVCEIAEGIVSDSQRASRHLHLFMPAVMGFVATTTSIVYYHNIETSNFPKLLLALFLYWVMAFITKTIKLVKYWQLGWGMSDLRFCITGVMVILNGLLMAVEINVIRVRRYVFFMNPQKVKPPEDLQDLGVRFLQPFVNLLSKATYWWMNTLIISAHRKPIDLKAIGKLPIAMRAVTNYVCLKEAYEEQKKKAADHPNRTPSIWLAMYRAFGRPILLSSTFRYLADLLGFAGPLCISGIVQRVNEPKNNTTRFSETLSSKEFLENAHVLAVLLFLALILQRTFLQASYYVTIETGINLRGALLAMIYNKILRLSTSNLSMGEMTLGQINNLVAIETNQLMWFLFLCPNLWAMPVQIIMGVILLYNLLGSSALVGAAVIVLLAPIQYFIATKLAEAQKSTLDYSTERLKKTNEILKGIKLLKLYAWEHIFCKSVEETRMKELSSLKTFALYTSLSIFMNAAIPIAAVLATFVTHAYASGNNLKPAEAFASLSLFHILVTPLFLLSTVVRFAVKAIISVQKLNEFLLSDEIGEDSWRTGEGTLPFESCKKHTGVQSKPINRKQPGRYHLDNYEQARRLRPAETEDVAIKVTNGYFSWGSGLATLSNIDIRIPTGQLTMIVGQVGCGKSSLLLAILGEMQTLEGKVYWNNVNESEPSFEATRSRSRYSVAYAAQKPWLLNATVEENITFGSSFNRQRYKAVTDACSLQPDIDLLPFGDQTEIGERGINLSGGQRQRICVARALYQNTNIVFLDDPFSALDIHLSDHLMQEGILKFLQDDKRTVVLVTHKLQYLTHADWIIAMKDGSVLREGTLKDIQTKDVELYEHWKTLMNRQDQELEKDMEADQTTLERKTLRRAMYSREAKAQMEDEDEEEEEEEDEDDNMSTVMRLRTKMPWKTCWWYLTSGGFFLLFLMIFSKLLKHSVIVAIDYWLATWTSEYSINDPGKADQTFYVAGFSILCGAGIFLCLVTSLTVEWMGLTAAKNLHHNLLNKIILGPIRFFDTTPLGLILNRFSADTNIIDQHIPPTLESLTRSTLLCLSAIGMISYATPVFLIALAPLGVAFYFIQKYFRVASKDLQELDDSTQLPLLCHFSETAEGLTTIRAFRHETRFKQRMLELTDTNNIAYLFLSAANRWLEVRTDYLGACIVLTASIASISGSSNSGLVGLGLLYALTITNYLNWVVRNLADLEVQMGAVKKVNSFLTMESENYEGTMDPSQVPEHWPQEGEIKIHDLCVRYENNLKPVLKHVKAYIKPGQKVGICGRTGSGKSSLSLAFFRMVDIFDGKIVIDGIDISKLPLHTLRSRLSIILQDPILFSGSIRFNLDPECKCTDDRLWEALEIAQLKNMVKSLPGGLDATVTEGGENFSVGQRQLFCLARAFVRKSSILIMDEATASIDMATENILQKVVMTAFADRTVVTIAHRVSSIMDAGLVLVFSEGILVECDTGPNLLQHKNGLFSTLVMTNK

| SMILES | pKD [2] | Delta pEC50 (Rattus norvegicus [3]) | EC50 (Rattus norvegicus [4]) | pKD [5] | EC50 (Rattus norvegicus [7]) | pKD ([2]; tested as the 2H-labelled form) | pKD ([5]; tested as the 2H-labelled form) | Emax (Rattus norvegicus [1]) | Emax (Rattus norvegicus [6]) |
| --- | --- | --- | --- | --- | --- | --- | --- | --- | --- |
| CC1(C)C=C(n2ccccc2=O)c2cc(S(=O)(=O)Nc3ccc([N+](=O)[O-])cc3)ccc2O1 | 5.8 | 0.69 | 10200 nM | 5.35 | 2090 nM | – | – | 82.2% | 75.6% |
| CC1(C)C=C(n2ccccc2=O)c2cc(S(=O)(=O)Nc3ccc(C#N)cc3)ccc2O1 | 6.12 | 0.72 | 1380 nM | 5.5 | 263 nM | – | – | 84% | 90.8% |
| CC1(C)C=C(n2ccccc2=O)c2cc(S(=O)(=O)NC(=O)Nc3ccccc3)ccc2O1 | – | 0.85 | 10000 nM | 5.5 | 1410 nM | – | – | 90.8% | 99.5% |
| CC1(C)Oc2ccc(S(=O)(=O)c3ccccc3)cc2[C@@H](N2CCCC2=O)[C@@H]1O [RILMAKALIM] | 8.15 | 1.05 | 26.9 nM | 7.57 | 2.4 nM | – | – | 81.2% | 78.5% |
| CC1(C)C=C(n2ccccc2=O)c2cc(S(=O)(=O)Oc3ccccc3)ccc2O1 | 8.55 | 0.72 | 13.2 nM | 7.78 | 2.51 nM | – | – | 67.9% | 86.7% |
| CC1(C)C=C(n2ccccc2=O)c2cc(S(=O)(=O)Nc3ccccc3Br)ccc2O1 | 7.64 | – | – | 6.86 | – | – | – | – | – |
| CC1(C)C=C(n2ccccc2=O)c2cc(S(=O)(=O)Nc3ccccc3)ccc2O1 | 8.05 | 0.66 | – | 7.83 | 3.09 nM | 8.13 | 7.73 | 63.6% | 84.5% |
| CN(c1ccccc1)S(=O)(=O)c1ccc2c(c1)C(n1ccccc1=O)=CC(C)(C)O2 | 7.87 | 0.75 | 9.77 nM | 7.69 | 1.74 nM | – | – | 64.2% | 86.5% |
| COc1ccc(NS(=O)(=O)c2ccc3c(c2)C(n2ccccc2=O)=CC(C)(C)O3)cc1 | 6.61 | 0.62 | 490 nM | 6.27 | 117 nM | – | – | 77.9% | 84.2% |
| CC1(C)C=C(n2ccccc2=O)c2cc(S(=O)(=O)NCc3ccccc3)ccc2O1 | 6 | 0.4 | 1320 nM | 5.28 | 525 nM | – | – | 71.1% | 77.5% |
| CC1(C)C=C(n2ccccc2=O)c2cc(S(=O)(=O)Nc3ccc(Br)cc3)ccc2O1 | 6.65 | – | – | 5.77 | – | – | – | – | – |
| CC1(C)C=C(n2ccccc2=O)c2cc(S(=O)(=O)Nc3ccccc3F)ccc2O1 | 7.96 | – | – | 7.63 | – | – | – | – | – |
| CC1(C)C=C(n2ccccc2=O)c2cc(S(=O)(=O)F)ccc2O1 | 8.01 | 1.3 | 93.3 nM | 7.83 | 4.79 nM | – | – | 84.4% | 90.5% |
| CC1(C)C=C(n2ccccc2=O)c2cc(S(=O)(=O)NC(=O)NC3CCCCC3)ccc2O1 | – | – | – | 5.25 | – | – | – | – | – |
| [2H]c1c([2H])c([2H])c(NS(=O)(=O)c2ccc3c(c2)C(n2ccccc2=O)=CC(C)(C)O3)c([2H])c1[2H] | – | 0.82 | 13.2 nM | – | 2 nM | – | – | 82.5% | 88% |

Continued, in another order:

| pKD [2] | Delta pEC50 (Rattus norvegicus [3]) | EC50 (Rattus norvegicus [4]) | pKD [5] | EC50 (Rattus norvegicus [7]) | pKD ([2]; tested as the 2H-labelled form) | pKD ([5]; tested as the 2H-labelled form) | SMILES | Emax (Rattus norvegicus [1]) | Emax (Rattus norvegicus [6]) |
| --- | --- | --- | --- | --- | --- | --- | --- | --- | --- |
| 6.94 | 0.51 | 224 nM | 6.5 | 69.2 nM | – | – | CC1(C)C=C(n2ccccc2=O)c2cc(S(N)(=O)=O)ccc2O1 | 77.5% | 92.1% |
| – | 1.1 | 204 nM | 7.83 | 16.2 nM | – | – | CC1(C)C=C(n2ccccc2=O)c2cc(S(=O)(=O)N=[N+]=[N-])ccc2O1 | 88.3% | 77.2% |
| 6.27 | – | – | 5.85 | – | – | – | CC1(C)C=C(n2ccccc2=O)c2cc(S(=O)(=O)NC3CCCC3)ccc2O1 | – | – |
| 7.19 | 1.02 | 182 nM | 6.86 | 17.4 nM | – | – | CC1(C)C=C(n2ccccc2=O)c2cc(S(=O)(=O)c3ccccc3)ccc2O1 | 79.3% | 88.1% |
| 7.98 | 0.99 | 158 nM | 7.25 | 16.2 nM | – | – | CC1(C)C=C(n2ccccc2=O)c2cc(C#N)ccc2O1 [BIMAKALIM] | 92.3% | 84.2% |
| 6.34 | 0.96 | 1000 nM | 6.16 | 110 nM | – | – | CC1(C)C=C(n2ccccc2=O)c2cc(S(=O)(=O)NCCO)ccc2O1 | 95.5% | 87.9% |
| 7 | 0.88 | – | 6.7 | 56.2 nM | – | – | CCNS(=O)(=O)c1ccc2c(c1)C(n1ccccc1=O)=CC(C)(C)O2 | 72.4% | 87% |
| 7.2 | 0.77 | 95.5 nM | 6.91 | 16.2 nM | – | – | CN(C)S(=O)(=O)c1ccc2c(c1)C(n1ccccc1=O)=CC(C)(C)O2 | 78.3% | 74.1% |
| 5.08 | 0.46 | 1950 nM | 5.18 | 676 nM | – | – | CC(C)NS(=O)(=O)c1ccc2c(c1)C(n1ccccc1=O)=CC(C)(C)O2 | 76.9% | 94.8% |
| 6.94 | – | – | 6.45 | – | – | – | CCN(CC)S(=O)(=O)c1ccc2c(c1)C(n1ccccc1=O)=CC(C)(C)O2 | – | – |
| 6.73 | 0.85 | 603 nM | 6.44 | 85.1 nM | – | – | CC1(C)C=C(n2ccccc2=O)c2cc(S(=O)(=O)N3CCOCC3)ccc2O1 | 75.5% | 85.1% |
| 7.26 | 0.89 | 138 nM | 7.18 | 17.8 nM | – | – | CNS(=O)(=O)c1ccc2c(c1)C(n1ccccc1=O)=CC(C)(C)O2 | 85.8% | 83% |
